Source: PubChem (Sanford-Burnham Center for Chemical Genomics)
SUMO1-SIM PPI: modulators of SUMO1 protein-protein interactions, primary screen, biochemical, uHTS. inhibition, % at 20 µM. Small ubiquitin-related modifier 1 (Homo sapiens), P63165. AID 602429, 2012. SUMO1 binding to a labelled peptide, TR-FRET, 1 h. actives 0.33% (n = 360,000); in the data active = inhibition above about 37%
DNMT1 inh: human DNMT1 methyltransferase inhibitors, primary screen, biochemical, molecular beacon, fluorescence, HinP1I cleavage, uHTS | inhibition (reported as % activation of signal), % at 10 µM | DNA (cytosine-5)-methyltransferase 1 (Homo sapiens), P26358 | actives 0.83% (n = 360,000); in the data active = inhibition above about 50%
CSN inh: inhibitors of CSN-mediated cullin deneddylation, primary screen, biochemical, fluorescence polarization, uHTS; COP9 signalosome complex subunit 5 (Homo sapiens), Q92905; Purified CSN, SCF-Nedd8-OG deneddylation; inhibition, % at 12.5 µM; actives 0.38% (n = 360,000); AID 651999, 2013;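 active = pattern-corrected inhibition above about 35%, with an unprinted fluorescence ratio check between 0.5 and 1.5, limit read from the data, passing the limit was not always enough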
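assay system = purified human Csn5 enzyme expressed in HEK293T cells | amount = 0.24 nM enzyme | buffer or medium = Tris/NaCl/DTT buffer, pH 7.5 | reagent = 10 nM SCFSkp2-Nedd8OG | compound = one concentration, 12.5 µM, 0.25% DMSO | times = 90 min reaction at room temperature | signal = FP | read-out basis = % inhibition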
LMPTP inh: LMPTP phosphatase inhibitors, primary screen, biochemical, fluorescence intensity, uHTS | Low molecular weight phosphotyrosine protein phosphatase (Homo sapiens), P24666 | recombinant LMPTP-A, OMFP fluorogenic substrate | inhibition, % at 20 µM | actives 0.22% (n = 360,000);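 active = compounds that cut the enzyme signal by at least half of the control window in the single-dose screen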
Target sequence (P24666 whole entry, looked up): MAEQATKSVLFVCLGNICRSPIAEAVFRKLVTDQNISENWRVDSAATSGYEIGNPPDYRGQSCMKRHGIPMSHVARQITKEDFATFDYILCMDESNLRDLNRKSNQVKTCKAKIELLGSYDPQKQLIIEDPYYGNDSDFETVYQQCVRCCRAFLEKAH
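Test system – LMPTP-A enzyme · Amount – LMPTP-A at 0.625 nM final in the reaction · Buffer or medium – Bis-Tris pH 6.0, DTT, detergent · Reagent – OMFP 400 µM · Doses – single 20 µM dose · Schedule – reaction 50 min, room temperature, dark · Detection – fluorescence intensity of OMFP turnover product · Evaluation – percent inhibition versus substrate-only and uninhibited controls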
Scp-1 inhibitor: Scp-1 phosphatase inhibitors, primary screen, biochemical, colorimetric, uHTS. Carboxy-terminal domain RNA polymerase II polypeptide A small phosphatase 1 (Homo …. Recombinant Scp1, phosphopeptide, malachite green phosphate absorbance. inhibition, % at 20 µM. actives 0.88% (n = 340,000). AID 493091, 2011;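 active = inhibition above about 50% at 20 µM, limit read from the data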
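Test system – truncated SCP-1 phosphatase (76-261aa) · Reagent – Phosphorylated 17-residue peptide substrate · Incubation – 45 min room-temperature reaction, 5 min colour, 30 min stabiliser · Detection – colorimetric phosphate reagent with accelerator and stabiliser, absorbance at 630 nm · Measure – % inhibition at 20 µM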
STEP inh: STEP phosphatase inhibitors, primary screen, biochemical, fluorescence intensity, uHTS; Tyrosine-protein phosphatase non-receptor type 5 (Homo sapiens), P54829; recombinant STEP, OMFP fluorogenic substrate; inhibition, % at 20 µM; actives 0.25% (n = 360,000); AID 588621, 2011;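 active = inhibition at 20 µM, scaled per plate between control wells, above about 37%, limit read from the data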
Target sequence (P54829 whole entry, looked up): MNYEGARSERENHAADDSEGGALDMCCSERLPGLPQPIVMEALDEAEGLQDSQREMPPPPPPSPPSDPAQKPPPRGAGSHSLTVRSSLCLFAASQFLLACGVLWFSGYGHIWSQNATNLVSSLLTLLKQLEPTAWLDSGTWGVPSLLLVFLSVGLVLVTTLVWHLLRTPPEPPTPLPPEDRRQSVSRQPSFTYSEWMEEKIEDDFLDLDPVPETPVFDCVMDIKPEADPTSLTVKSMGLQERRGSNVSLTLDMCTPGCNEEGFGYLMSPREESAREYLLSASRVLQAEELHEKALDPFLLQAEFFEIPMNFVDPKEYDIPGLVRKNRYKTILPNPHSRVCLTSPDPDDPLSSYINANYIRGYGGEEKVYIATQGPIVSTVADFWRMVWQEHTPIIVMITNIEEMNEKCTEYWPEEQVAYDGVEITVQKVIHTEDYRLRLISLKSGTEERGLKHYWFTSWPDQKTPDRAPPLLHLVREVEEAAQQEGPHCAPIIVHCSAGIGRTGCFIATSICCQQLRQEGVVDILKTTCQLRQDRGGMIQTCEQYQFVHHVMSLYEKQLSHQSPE
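Material: STEP (striatal-enriched tyrosine phosphatase) enzyme, cell-free; Compound dosing: 20 µM single dose in 1% DMSO; Technique: fluorescence read at 480 nm ex / 540 nm em; Times: reaction 20 min, ambient temperature; Medium: 50 mM Bis-Tris pH 6.0 with 2.5 mM DTT and 0.005% Tween 20; Also added: OMFP at 25 µM.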
Large screens that a line does not name were inactive. Only some compounds are listed: those with a hit (about 2% of all), similar ones and a draw of the others.

Cc1nc2ccc(S(=O)(=O)NCC(=O)NCCN3CCCCCC3)cc2s1	SUMO1-SIM PPI 46
CC(=O)Nc1cc(-c2cccc(C(=O)NCCN(C)C)c2)cn2c(-c3ccc(F)c(Cl)c3)cnc12	CSN inh 82 (no result: Scp-1 inhibitor)
NS(=O)(=O)c1ccc(-c2ccc(/C=C3\C(=O)Nc4cc(Cl)ccc43)o2)cc1	SUMO1-SIM PPI 48
CCOc1ccc(Br)cc1S(=O)(=O)Nc1cccc(S(=O)(=O)N2CCOCC2)c1	none
NC(CSC(c1ccccc1)(c1ccccc1)c1ccc2c(c1)OCO2)C(=O)O (stereo not drawn)	DNMT1 inh 51.5 (no result: Scp-1 inhibitor)
Cc1ccc(C(=O)NC(=S)NNC(=O)c2ccccc2O)cc1	none
O=C(O)c1ccc(N2Cc3ccccc3C2)cc1O	Scp-1 inhibitor 71
Cn1nc(CC(=O)NCc2ccc(F)cc2)c2ccccc2c1=O	SUMO1-SIM PPI 46
COCc1c(C(=O)N2CCN(c3ccccc3C)CC2)oc2ccccc12	none
COc1ccc2c(CN3CCN(c4ccccc4F)CC3)cc(=O)oc2c1	CSN inh 100 (no result: Scp-1 inhibitor)
Cc1ccc(C2=C/C(=C/c3cccs3)C(=O)O2)cc1	CSN inh 49
NC(=O)NC(=O)CC1S/C(=N/N=C2\CSC(=O)N2)NC1=O (stereo not drawn)	none
CC(C)S(=O)(=O)c1csc(C(=O)Nc2ccc(F)cc2)c1N	Scp-1 inhibitor 91.6
COc1cc(Cl)c(C)cc1NC(=O)COC(=O)C1CC1C (stereo not drawn)	none
N#Cc1ccc(CSc2nnc(NC(=O)c3ccc4ncsc4c3)s2)cc1	SUMO1-SIM PPI 40
COc1ccc(CCNC(=O)C(C)SCc2ccccc2)cc1 (stereo not drawn)	none
COc1ccc(/C=N/Nc2nc(C(=O)O)cs2)cc1	LMPTP inh 64.4
COc1ccc(-c2ncnc(C(F)(F)F)c2-c2csc(C)n2)c(O)c1	none
CS(=O)(=O)N(CC(=O)N1CCN(Cc2ccccc2)CC1)Cc1ccccc1	CSN inh 81.9
COc1cccc(CC(=O)NN2C(=O)NC3(CCCCC3)C2=O)c1	none
Cc1cc(=O)[nH]c(SCC(=O)NC2CCCc3ccccc32)n1 (stereo not drawn)	none
CCN1/C(=C/c2ccc3cc(C)ccc3[n+]2CC)Sc2ccc3sccc3c21	SUMO1-SIM PPI 104, CSN inh 162, LMPTP inh 84
CC(c1ccccc1)N1C(=O)c2cccnc2C1=O (stereo not drawn)	none
Cn1c(CCNS(=O)(=O)c2ccccc2)nnc1SCc1cccnc1	none
O=C1Nc2c(Cl)cccc2C1=O	none (no result: Scp-1 inhibitor)
CCCCn1c(=O)[nH]c(=O)c2c1nc(-c1ccccn1)n2CC	none
O=C1/C(=C/c2ccc(O)cc2)COc2ccccc21	CSN inh 89
N#CC1=C(N)OC2=C(C(=O)CC(c3ccco3)C2)C1c1ccc(OCc2c(F)cccc2Cl)cc1 (stereo not drawn)	LMPTP inh 65
CC1CCN(C(=S)NC(=O)c2ccc(C(C)(C)C)cc2)CC1	SUMO1-SIM PPI 45
O=C(CCNC(=O)c1ccccc1Cl)NCC(c1ccco1)N1CCCC1 (stereo not drawn)	none
CC(=O)c1cccc(N(C(=O)CNC(=O)c2ccco2)C(C(=O)NCC2CCCO2)c2ccccc2)c1 (stereo not drawn)	none
Brc1cnc2nc(SCc3nc4ccccc4[nH]3)[nH]c2c1	none
Cc1ccc2c(CN3CCN(c4ccccc4F)CC3)cc(=O)oc2c1	none (no result: Scp-1 inhibitor)
O=C1C=C(N(CCO)Cc2ccccc2)c2ccccc2C1=O	DNMT1 inh 77
Cc1ccccc1CCNC(=O)Cn1nc(C)c2c(C)n(-c3ccccc3)nc2c1=O	none
Cc1[nH]nc2c1C(c1ccc(-c3ccc(Cl)cc3)o1)C(C#N)=C(N)O2 (stereo not drawn)	SUMO1-SIM PPI 63.8
CC(=O)NS(=O)(=O)c1ccc(NC(=O)c2cc3c(=O)n4ccccc4nc3s2)cc1	none
CCCC1(CC)C(=O)NC(=O)N=C1N (stereo not drawn)	none
CC(C)N1CCc2c(sc(NC(=O)c3cc(-c4cccs4)nc4ccccc34)c2C(N)=O)C1	CSN inh 107
Cc1c(OC(C)C(=O)NCCN2CCOCC2)ccc2c3c(c(=O)oc12)CCCC3 (stereo not drawn)	CSN inh 41
COc1ccc(C(=O)NC2CCN(C(=O)NCc3ccccc3)CC2)cc1	none
COc1ccc(S(=O)(=O)Cc2ccc(C(=O)N3CCc4ccccc4C3)o2)cc1	none
COc1ccc(-c2nc3c(c(=O)c4ccccc4n3C)c(=O)n2Cc2ccccc2)cc1	none
O=C(Cc1ccccc1)NNC(=O)c1ccc(NC(=O)c2ccccc2)cc1	none
COc1cccc(OC)c1-c1nn2c(-c3cc(-c4ccccc4)n[nH]3)nnc2s1	LMPTP inh 56, Scp-1 inhibitor 90
COC1=CC(=O)c2c(ccc3ncnc(N)c23)C1=O	SUMO1-SIM PPI 72, DNMT1 inh 103
CCOC(=O)C(C)On1c(-c2ccccc2)nc2ccc([N+](=O)[O-])cc21 (stereo not drawn)	none
COC(=O)c1ccc2c(c1)C(=O)/C(=C/c1ccc(O)cc1)O2	SUMO1-SIM PPI 47
O=C(O)CC/C(=C/c1cccc(NC(=O)c2ccccc2Cl)c1)c1nc2ccccc2s1	none
O=C(c1ccccc1F)N1CCCC(N2CCN(Cc3ccc4c(c3)OCO4)CC2)C1 (stereo not drawn)	none (no result: Scp-1 inhibitor)
Cc1ccc(NC(=S)NC(=O)CC2CC(C)(C)OC2=O)cc1 (stereo not drawn)	none
CSCCC(NC(=O)c1ccc(C(C)(C)C)cc1)C(=O)OCC(=O)N1CCCC1=O (stereo not drawn)	CSN inh 67
COc1ccc(C(=O)N2CCCC(CNC(=O)c3ccccc3Cl)C2)o1 (stereo not drawn)	none
